Experiments:
Mus musculus [1] = test: Inhibition of arachidonic acid (AA)-induced mouse ear edema after pretreatment with compound (1 h before AA) at a drug concentration of 30 umol/kg po.; type: functional
Method in brief: (§1)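 Mice dosed orally at 30 µmol/kg, 1 h before arachidonic acid applied to ear; edema read 1 h after AA (2 h post-dose). Percent inhibition of edema formation calculated versus provoked untreated controls; maximal attainable inhibition in model 80%.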

Phosphodiesterase 4 = Phosphodiesterase 4 (Homo sapiens, UniProt P27815+Q08499+Q07343+Q08493); test: inhibition of cAMP-specific phosphodiesterase 4 (PDE4) was determined in cytosol from human neutrophils; type: protein assay
Method in brief: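 Enzyme source: cytosol of human neutrophils. Values as pIC50 (−log IC50), mean of two independent determinations each run in triplicate.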

Phosphodiesterase 3 = Phosphodiesterase 3 (Homo sapiens, UniProt Q14432+Q13370); test: Inhibition of dual cGMP-inhibited phosphodiesterase 3 (PDE3) was determined in homogenates from human platelets.
Method in brief: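 Enzyme source: homogenates of human platelets. Values as pIC50 (−log IC50), mean of two independent determinations each run in triplicate.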

Mus musculus [2] = test: In vivo inhibition of arachidonic acid induced mouse ear edema 1 hr after pretreatment with 30 umol/kg peroral dose; type: functional; settings: po; method in brief: as §1

Log IC50 (Phosphodiesterase 4)	Log IC50 (Phosphodiesterase 3)	Compound	inhibition in vivo at 30 µmol/kg (Mus musculus [1])	inhibition in vivo at 30 µmol/kg (Mus musculus [2])
-8.1	-6.6	CCOc1ccc(C2=NN(c3ccc(C4=NNC(=O)CC4C)cc3)C(=O)C3CC=CCC23)cc1OCC (stereo not drawn)	42%	–
-8.6	-6.7	CCOc1ccc(C2=NN(CCCCOc3ccc(C4=NNC(=O)CC4C)cc3)C(=O)C3CC=CCC23)cc1OCC (stereo not drawn)	46%	–
-8.1	-5.9	COc1ccc(C2=NN(CC(=O)Nc3ccc(-c4ccc(O)nn4)cc3)C(=O)C3CC=CCC23)cc1OC (stereo not drawn)	31%	–
-8.4	-5.8	COc1ccc(C2=NN(CC(=O)Nc3cccc(C4=NNC(=O)CC4C)c3)C(=O)C3CC=CCC23)cc1OC (stereo not drawn)	–	–
-7.8	-7.5	COc1ccc(C2=NN(CCCCOc3ccc(C4=NNC(=O)CC4C)cc3)C(=O)C3CC=CCC23)cc1Cl (stereo not drawn)	47%	–
-7	-7.1	COc1ccc(C2=NN(c3ccc(C4=NNC(=O)CC4C)cc3)C(=O)C3CC=CCC23)cc1Cl (stereo not drawn)	35%	–
-8.7	-7.1	COc1ccc(C2=NN(CCCCOc3ccc(C4=NNC(=O)CC4C)cc3)C(=O)C3CC=CCC23)cc1OC (stereo not drawn)	32%	–
-7.8	-6.3	COc1ccc(C2=NN(c3ccc(C4=NNC(=O)CC4C)cc3)C(=O)C3CC=CCC23)cc1OC1CCCC1 (stereo not drawn)	18%	–
-8.4	-6.7	COc1ccc(C2=NN(c3ccc(C4=NNC(=O)CC4C)cc3)C(=O)C3CC=CCC23)cc1OC (stereo not drawn)	34%	–
-8.2	-7	COc1ccc(C2=NN(CCCCC(=O)Nc3ccc(C4=NNC(=O)CC4C)cc3)C(=O)C3CC=CCC23)cc1OC (stereo not drawn)	26%	–
-8.2	-6.1	COc1ccc(C2=NN(CCCCC(=O)Nc3ccc(-c4ccc(O)nn4)cc3)C(=O)C3CC=CCC23)cc1OC (stereo not drawn)	27%	–
-8.4	-6.7	COc1ccc(C2=NN(CC(=O)Nc3ccc(C4=NNC(=O)CC4C)cc3)C(=O)C3CC=CCC23)cc1OC (stereo not drawn)	13%	–

The next lines start with the molecule.

Compound	Log IC50 (Phosphodiesterase 4)	Log IC50 (Phosphodiesterase 3)	inhibition in vivo at 30 µmol/kg (Mus musculus [1])	inhibition in vivo at 30 µmol/kg (Mus musculus [2])
COc1ccc(C2=NN(c3ccc(-c4ccc(O)nn4)cc3)C(=O)C3CC=CCC23)cc1OC (stereo not drawn)	-8.1	-5.4	8%	–
CCOc1ccc(C2=NN(c3ccccc3)C(=O)C3CC=CCC23)cc1OCC (stereo not drawn)	-7.7	< -5	–	–
CC1CC(=O)NN=C1c1ccc2c(c1)C(C)(C)C(=O)N2 (stereo not drawn)	–	-7.9	–	–
CC1(C)C(=O)Nc2ccc(-c3ccc(O)nn3)cc21	–	-6.9	–	–
COc1ccc(C2=NN(c3ccccc3)C(=O)C3CC=CCC23)cc1Cl (stereo not drawn)	-7.1	< -5	–	–
COc1ccc(C2=NN(c3ccccc3)C(=O)C3CC=CCC23)cc1OC (stereo not drawn)	-7.9	< -5	–	13%
COc1ccc(C2=NN(c3ccccc3)C(=O)C3CC=CCC23)cc1OC1CCCC1 (stereo not drawn)	-7.8	< -5	–	–
COc1ccc([C@]2(C#N)CC[C@@H](C(=O)O)CC2)cc1OC1CCCC1 [CILOMILAST]	–	< -5	33%	–
CC1CC(=O)NN=C1c1ccc(-n2cnc3c2CCCC3)cc1 (stereo not drawn) [TETRAHYDROBENXIMIDAZOLE]	–	-6.3	–	–
COc1cc(-c2ccc(=O)[nH]n2)ccc1OC(F)F [ZARDAVERINE]	–	–	22%	–
